According to ChEMBL document CHEMBL5653620, “Activating the Wnt/β-Catenin Pathway for the Treatment of Melanoma--Application of LY2090314, a Novel Selective Inhibitor of Glycogen Synthase Kinase-3” (PLoS One, 2015):
pIC50: −log10 of the molar value. The source made the active and inactive calls. No cut-off for these calls is given here.

Key:
[1] = target: Glycogen synthase kinase-3 (Homo sapiens) (UniProt P49840+P49841); assay: Inhibition of GSK3 in human A-375 cells harbouring TCF/LEF luciferase reporter gene assessed as increase in wnt signaling incubated for 5 hrs by Bright-Glo luciferase assay; assay type: cell-based
Glycogen synthase kinase-3 (Homo sapiens), sequence (P49840 whole entry, looked up): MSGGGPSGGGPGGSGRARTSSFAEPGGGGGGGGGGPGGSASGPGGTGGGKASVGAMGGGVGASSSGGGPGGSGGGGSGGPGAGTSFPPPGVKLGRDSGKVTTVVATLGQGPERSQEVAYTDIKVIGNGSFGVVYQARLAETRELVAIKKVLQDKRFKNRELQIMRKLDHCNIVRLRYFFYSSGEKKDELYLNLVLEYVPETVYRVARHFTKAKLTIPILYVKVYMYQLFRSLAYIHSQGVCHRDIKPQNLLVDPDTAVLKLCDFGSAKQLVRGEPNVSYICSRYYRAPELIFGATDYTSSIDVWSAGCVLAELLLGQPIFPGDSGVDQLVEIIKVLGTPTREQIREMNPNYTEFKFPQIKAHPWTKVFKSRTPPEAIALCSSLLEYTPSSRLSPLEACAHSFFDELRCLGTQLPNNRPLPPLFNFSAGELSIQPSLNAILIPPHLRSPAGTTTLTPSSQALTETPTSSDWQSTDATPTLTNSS
Glycogen synthase kinase-3 (Homo sapiens), sequence (P49841 whole entry, looked up): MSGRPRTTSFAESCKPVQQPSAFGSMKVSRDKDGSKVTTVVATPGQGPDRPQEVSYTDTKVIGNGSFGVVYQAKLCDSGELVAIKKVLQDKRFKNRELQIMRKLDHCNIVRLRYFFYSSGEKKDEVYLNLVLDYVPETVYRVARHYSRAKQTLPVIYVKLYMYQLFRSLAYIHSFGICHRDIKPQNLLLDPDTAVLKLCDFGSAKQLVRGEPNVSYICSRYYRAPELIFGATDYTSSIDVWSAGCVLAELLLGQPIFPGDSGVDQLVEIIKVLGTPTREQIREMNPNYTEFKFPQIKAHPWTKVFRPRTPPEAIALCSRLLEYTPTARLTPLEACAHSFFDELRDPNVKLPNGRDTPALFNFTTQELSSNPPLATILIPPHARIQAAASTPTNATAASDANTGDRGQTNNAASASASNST
Procedure, shortened: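 A375 cells carried a lentiviral TCF/LEF-responsive luciferase reporter, selected with puromycin 1 μg/ml for 3 days. Cells were seeded at 10,000 per well and moved to 2% FBS medium. Agents were given at 0.5 nmol/L–1 μmol/L for 5 h, and luciferase was read with Bright-Glo substrate.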

[2] = test system: M14; assay: Antiproliferative activity against human M14 cells harboring BRAF V600E mutation assessed as reduction in cell viability incubated for 72 hrs by CellTitre-Glo assay; assay type: functional, cell-based; conditions: M14, 72 h
Procedure, shortened: (§1)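 Cells seeded at 2,000 per well and left to adhere overnight. After 24 h, medium was switched to growth medium with 2% FBS. Test agent was added at 0.5 nmol/L to 10 μmol/L for 72 h. Viability was read by CellTiter-Glo luminescence. IC50 came from nonlinear regression sigmoidal dose-response fits.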

[3] = Antiproliferative activity against human MEL1102 cells harboring NRAS Q61K mutation assessed as reduction in cell viability incubated for 72 hrs by CellTitre-Glo assay; assay type: functional, cell-based; conditions: MEL1102, 72 h; procedure, shortened: as §1
[4] = test system: SK-MEL-2; assay: Antiproliferative activity against human SK-MEL-2 cells harboring NRAS Q61R mutation assessed as reduction in cell viability incubated for 72 hrs by CellTitre-Glo assay; assay type: functional, cell-based; conditions: SK-MEL-2, 72 h; procedure, shortened: as §1
[5] = Antiproliferative activity against human MEXF1341 cells harboring NRAS Q61 mutation assessed as reduction in cell viability incubated for 72 hrs by CellTitre-Glo assay; assay type: functional, cell-based; conditions: MEXF1341, 72 h; procedure, shortened: as §1
[6] = Antiproliferative activity against human MEXF276 cells harboring BRAF V600E mutation assessed as reduction in cell viability incubated for 72 hrs by CellTitre-Glo assay; assay type: functional, cell-based; conditions: MEXF276, 72 h; procedure, shortened: as §1
[7] = test system: CHL-1; assay: Antiproliferative activity against human CHL-1 cells assessed as reduction in cell viability incubated for 72 hrs by CellTitre-Glo assay; assay type: functional, cell-based; conditions: CHL-1, 72 h; procedure, shortened: as §1
[8] = test system: SK-MEL-28; assay: Antiproliferative activity against human SK-MEL-28 cells harboring BRAF V600E mutation assessed as reduction in cell viability incubated for 72 hrs by CellTitre-Glo assay; assay type: functional, cell-based; conditions: SK-MEL-28, 72 h; procedure, shortened: as §1
[9] = test system: A2058; assay: Antiproliferative activity against human A2058 cells harboring BRAF V600E/PTEN null mutation assessed as reduction in cell viability incubated for 72 hrs by CellTitre-Glo assay; assay type: functional, cell-based; conditions: A2058, 72 h; procedure, shortened: as §1
[10] = Antiproliferative activity against human MEXF462 cells harboring BRAF V600E mutation assessed as reduction in cell viability incubated for 72 hrs by CellTitre-Glo assay; assay type: functional, cell-based; conditions: MEXF462, 72 h; procedure, shortened: as §1
[11] = test system: A-375; assay: Antiproliferative activity against human A-375 cells harboring BRAF V600E mutation assessed as reduction in cell viability incubated for 72 hrs by CellTitre-Glo assay; assay type: functional, cell-based; conditions: A-375, 72 h; procedure, shortened: as §1
[12] = Antiproliferative activity against human MEXF1792 cells harboring NRAS G13D mutation assessed as reduction in cell viability incubated for 72 hrs by CellTitre-Glo assay; assay type: functional, cell-based; conditions: MEXF1792, 72 h; procedure, shortened: as §1
[13] = test system: M14; assay: Antiproliferative activity against human M14 cells transfected with Axin1 shRNA assessed as reduction in cell viability incubated for 72 hrs by CellTitre-Glo assay; assay type: functional, cell-based
Procedure, shortened: (§2)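 A375 or M14 cells were transduced with lentiviral shRNA particles (target or control) at MOI 2 with polybrene 8 μg/ml. Puromycin selection at 2 μg/ml began 48 h later, and knockdown was checked by immunoblot. Cells were seeded at 2,000 per well in 2% FBS medium, exposed to agents for 72 h, and read by CellTiter-Glo.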

[14] = test system: M14; assay: Antiproliferative activity against human vemurafenib-resistant M14 cells harboring BRAF V600E mutation assessed as reduction in cell viability incubated for 72 hrs by CellTitre-Glo assay; assay type: functional, cell-based; conditions: M14, 72 h
Procedure, shortened: (§3)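 Resistant A375 or M14 lines were derived by growth in vemurafenib over 3 months. Cells were seeded at 2,000 per well and allowed to adhere overnight, then moved to 2% FBS growth medium. Agents were added at 0.5 nmol/L–10 μmol/L for 72 h. Viability was read by CellTiter-Glo, and IC50 was taken from sigmoidal nonlinear regression.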

[15] = test system: M14; assay: Antiproliferative activity against human M14 cells transfected with beta-catenin shRNA assessed as reduction in cell viability incubated for 72 hrs by CellTitre-Glo assay; assay type: functional, cell-based; procedure, shortened: as §2
[16] = test system: A-375; assay: Antiproliferative activity against human vemurafenib-resistant A-375 cells harboring BRAF V600E mutation assessed as reduction in cell viability incubated for 72 hrs by CellTitre-Glo assay; assay type: functional, cell-based; conditions: A-375, 72 h; procedure, shortened: as §3
[17] = test system: A-375; assay: Antiproliferative activity against human A-375 cells transfected with Axin1 shRNA assessed as reduction in cell viability incubated for 72 hrs by CellTitre-Glo assay; assay type: functional, cell-based; procedure, shortened: as §2
[18] = test system: A-375; assay: Antiproliferative activity against human A-375 cells transfected with beta-catenin shRNA assessed as reduction in cell viability incubated for 72 hrs by CellTitre-Glo assay; assay type: functional, cell-based; procedure, shortened: as §2

| SMILES | inhibition [1] | pIC50 [2] | pIC50 [3] | pIC50 [4] | pIC50 [5] | pIC50 [6] | pIC50 [7] | pIC50 [8] | pIC50 [9] | pIC50 [10] | pIC50 [11] | pIC50 [12] | Activity [13] | pIC50 [14] | Activity [15] | pIC50 [16] | Activity [17] | Activity [18] |
| --- | --- | --- | --- | --- | --- | --- | --- | --- | --- | --- | --- | --- | --- | --- | --- | --- | --- | --- |
| Nc1nc2ccc(OC(F)(F)F)cc2s1 | Active |  |  |  |  |  |  |  |  |  |  |  |  |  |  |  |  |  |
| CC(=O)O/N=C1/C(=C2/C(=O)Nc3cc(Br)ccc32)Nc2ccccc21 [6-BROMOINDIRUBIN-3'-ACETOXIME] | Active | 6.19 | 6.12 | 6.03 | 5.94 | 6.02 | 5.84 | < 5.30 | 6.44 | 6.22 | 6.04 | 5.31 |  |  |  |  |  |  |
| CCCS(=O)(=O)Nc1ccc(F)c(C(=O)c2c[nH]c3ncc(-c4ccc(Cl)cc4)cc23)c1F [VEMURAFENIB] |  | 7.06 | 5.90 | < 5.00 |  |  | < 5.00 |  |  |  | 6.99 |  | Active | 5.41 | Active | 5.26 | Active | Active |
